Results: ChEMBL document CHEMBL1127593, “14-epi stereoisomers of 25-hydroxy- and 1 alpha,25-dihydroxyvitamin D3: synthesis, isomerization to previtamins, and biological studies” (J Med Chem, 1994)

Legend:
[1] = Keq (k1/1-k) for the transformation of vitamin D to previtamin D; assay type: ADME
Method in brief: (§1)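 Vitamin/previtamin ratio read by 1H-NMR integration. Kinetics run in triplicate over 59.8–89.7 °C with Arrhenius treatment; 1α-hydroxy analogue run once at 80 °C. Equilibrium constant at 80 °C taken after prolonged heating from either isomer.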

[2] = Compound was tested for the backward reaction of conversion of vitamin D to previtamin D; assay type: ADME; method in brief: as §1
[3] = Compound was tested for rate constant for the forward reaction of isomerization of previtamin D to vitamin D; assay type: ADME; method in brief: as §1
[4] = Compound was tested for rate constant for the transformation of vitamin to previtamin; assay type: ADME; method in brief: as §1
[5] = test system: vitamin D receptor (Gallus gallus); assay: Compound was evaluated for chick vitamin D receptor relative competitive induces (relative to alpha, 25-(OH2)-D3)
[6] = Compound was tested for the backward reaction of conversion of vitamin D to previtaminD; assay type: ADME; method in brief: as §1

SMILES: C=C1CC[C@H](O)C/C1=C/C=C1\CCC[C@@]2(C)[C@@H]1CC[C@@H]2[C@H](C)CCCC(C)(C)O
- Keq [1]: 0.058
- k-1 [2]: 0.000845 s⁻¹
- k1 [3]: 4.92e-05 s⁻¹
- Log A [4]: 8.5 s-1

SMILES: CC1=C(/C=C\C2=CCC[C@@]3(C)[C@@H]2CC[C@@H]3[C@H](C)CCCC(C)(C)O)CC(O)CC1 (some centres undefined)
- RCI [5]: 0.011

SMILES: CC1=C(/C=C\C2=CCC[C@@]3(C)[C@@H]2CC[C@@H]3[C@H](C)CCCC(C)(C)O)C[C@@H](O)C[C@@H]1O
- RCI [5]: 1.6

SMILES: C=C1CC[C@H](O)C/C1=C/C=C1\CCC[C@]2(C)[C@@H]([C@H](C)CCCC(C)(C)O)CC[C@@H]12 [CALCIFEDIOL ANHYDROUS]
- k-1 [6]: 0.000135 s⁻¹
- Keq [1]: 3.8
- k1 [3]: 0.000502 s⁻¹

SMILES: C=C1/C(=C\C=C2/CCC[C@]3(C)[C@@H]([C@H](C)CCCC(C)(C)O)CC[C@@H]23)C[C@@H](O)C[C@@H]1O [CALCITRIOL]
- k-1 [6]: 7.6e-05 s⁻¹
- Keq [1]: 7.3
- k1 [3]: 0.000563 s⁻¹
- Log A [4]: 9.9 s-1

SMILES: C=C1CC[C@H](O)C/C1=C/C=C1\CCC[C@]2(C)[C@@H]([C@H](C)CCCC(C)C)CC[C@@H]12 [CHOLECALCIFEROL]
- Log A [4]: 10.7 s-1
